What was measured:
Format in all cases: functional
HL-60 [1] = assay: Effect on cell growth in human HL60 cells assessed as cell number per mL at 2 uM; set-up: scale not given here
Method in brief: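 HL-60 cells in RPMI 1640 with 10% FBS and 2 mM glutamine, 37 °C, 5% CO2, doubling time about 24 h. Exposed 24 h to 2 µM compound diluted from DMSO into medium. Cells per mL counted with a Coulter counter.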

HL-60 [2] = assay: Induction of cell death in human HL60 cells at 2 uM by propidium iodide staining method
Method in brief: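 HL-60 cells in RPMI 1640 with 10% FBS and 2 mM glutamine at 37 °C, 5% CO2, exposed for 24 h to compound diluted in medium from DMSO. Cells were counterstained with propidium iodide (5 µg/mL) for plasma membrane integrity and analysed by flow cytometry. The readout is the percentage of PI-positive cells.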

Cancer cell lines [3] = assay: Inhibition of human colon cancer cells; details: for TGI: read-out: pTGI (converted)
Method in brief: (§1)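 NCI 60-cell-line panel, with results grouped by tissue subpanel. Compounds dissolved in DMSO and tested at five 10-fold dilutions, top concentration 10^-4 M. Values given as -log molar concentration for 50% growth inhibition (pGI50), total growth inhibition (pTGI) and 50% cell kill (pLC50), with subpanel means calculated.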

Leukemia cell = assay: Inhibition of human leukemia cells; details: for TGI: read-out: pTGI (converted); method in brief: as §1
Cancer cell lines [4] = assay: Inhibition of human non-small cell lung cancer cells; details: for TGI: read-out: pTGI (converted); method in brief: as §1
Cancer cell lines [5] = assay: Inhibition of human CNS cancer cells; details: for TGI: read-out: pTGI (converted); method in brief: as §1
Melanoma cell = assay: Inhibition of human melanoma cells; details: for TGI: read-out: pTGI (converted); method in brief: as §1
Cancer cell lines [6] = assay: Inhibition of human ovarian cancer cells; details: for TGI: read-out: pTGI (converted); method in brief: as §1
Cancer cell lines [7] = assay: Inhibition of human renal cancer cells; details: for TGI: read-out: pTGI (converted); method in brief: as §1
Cancer cell lines [8] = assay: Inhibition of human prostate cancer cells; details: for TGI: read-out: pTGI (converted); method in brief: as §1
Cancer cell lines [9] = assay: Inhibition of human breast cancer cells; details: for TGI: read-out: pTGI (converted); method in brief: as §1
HL-60 [10] = assay: Cell cycle arrest in human HL60 cells assessed as accumulation at G0/G1 phase at 2 uM
Method in brief: (§2)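 HL-60 cells kept in RPMI 1640 with 10% FBS and 2 mM glutamine at 37 °C, 5% CO2. Treated 24 h at 2 µM from DMSO stock diluted in medium. Cells fixed in cold 70% ethanol and stained with propidium iodide 50 µg/mL plus RNAase 10 µg/mL for 30 min. DNA profiles read by flow cytometry on ≥10 000 cells, and phase percentages calculated.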

HL-60 [11] = assay: Cell cycle arrest in human HL60 cells assessed as accumulation at S phase at 2 uM; method in brief: as §2
HL-60 [12] = assay: Cell cycle arrest in human HL60 cells assessed as accumulation at G2/M phase at 2 uM; method in brief: as §2

Structure (SMILES)	Activity (HL-60 [1])	Activity (HL-60 [2])	GI50 (Cancer cell lines [3])	TGI (Cancer cell lines [3])	GI50 (Leukemia cell)	TGI (Leukemia cell)	GI50 (Cancer cell lines [4])	TGI (Cancer cell lines [4])	GI50 (Cancer cell lines [5])	TGI (Cancer cell lines [5])	GI50 (Melanoma cell)	TGI (Melanoma cell)	GI50 (Cancer cell lines [6])	TGI (Cancer cell lines [6])	GI50 (Cancer cell lines [7])	TGI (Cancer cell lines [7])	GI50 (Cancer cell lines [8])	TGI (Cancer cell lines [8])	GI50 (Cancer cell lines [9])	TGI (Cancer cell lines [9])	further results
Cc1cn2c(/C=N/NC(=N)N)c(-c3cc(Cl)sc3Cl)nc2s1	750	7.4%	1.02 µM	3.98 µM	0.891 µM	1.78 µM	1.1 µM	3.63 µM	1.12 µM	4.37 µM	1.05 µM	3.09 µM	1.02 µM	2.34 µM	1.23 µM	3.02 µM	0.794 µM	1.48 µM	1.23 µM	2.63 µM	Activity (HL-60 [10]): 35.3%; Activity (HL-60 [11]): 50%; Activity (HL-60 [12]): 14.7%
COc1cc([N+](=O)[O-])c(OC)cc1-c1nc2sc(Cl)cn2c1/C=N\Nc1ccccn1	–	–	44.7 µM	–	9.12 µM	35.5 µM	25.7 µM	–	15.5 µM	30.2 µM	33.1 µM	46.8 µM	20 µM	33.1 µM	13.5 µM	30.9 µM	16.2 µM	–	17.4 µM	41.7 µM	–
Cc1cn2c(/C=N/NC(=N)NN)c(-c3ccc(Cl)c([N+](=O)[O-])c3)nc2s1	760	7.8%	0.955 µM	2.09 µM	6.31 µM	–	2.4 µM	9.77 µM	1.12 µM	2.95 µM	1.82 µM	4.57 µM	1.29 µM	3.72 µM	3.24 µM	8.51 µM	3.39 µM	9.55 µM	1.55 µM	5.37 µM	Activity (HL-60 [10]): 35%; Activity (HL-60 [11]): 51.9%; Activity (HL-60 [12]): 13.1%
CCOC(=O)c1nc2sc(Cl)cn2c1/C=N\NC(=N)N	–	–	20.9 µM	47.9 µM	14.1 µM	38.9 µM	18.2 µM	41.7 µM	19.5 µM	–	19.5 µM	45.7 µM	20.9 µM	–	21.4 µM	–	17 µM	38.9 µM	22.9 µM	–	–
N=C(N)N/N=C/c1c(-c2ccc(Cl)c([N+](=O)[O-])c2)nc2sc3ccccc3n12	–	–	0.339 µM	3.63 µM	0.138 µM	–	0.676 µM	3.8 µM	0.447 µM	3.02 µM	0.708 µM	2.75 µM	1.1 µM	1.95 µM	0.832 µM	3.89 µM	2.29 µM	14.8 µM	0.741 µM	9.55 µM	–
Cc1cn2c(/C=N/NC3=NCCN3)c(-c3ccc(Cl)c([N+](=O)[O-])c3)nc2s1	780	11.9%	1.2 µM	10 µM	0.676 µM	6.17 µM	1.55 µM	6.03 µM	1.07 µM	4.27 µM	0.977 µM	2.4 µM	1.41 µM	3.39 µM	1.45 µM	3.72 µM	1.15 µM	2.95 µM	1.82 µM	7.59 µM	Activity (HL-60 [10]): 31.3%; Activity (HL-60 [11]): 53.7%; Activity (HL-60 [12]): 15%

Reference: ChEMBL document CHEMBL1142319, “New antitumor imidazo[2,1-b]thiazole guanylhydrazones and analogues” (2008)
